Here are results for ten compounds from ChEMBL document CHEMBL1649281, “Detection of the novel extended-spectrum beta-lactamase OXA-161 from a plasmid-located integron in Pseudomonas aeruginosa clinical isolates from Spain” (2009).

Holding throughout (format): functional
Experiment [1] deals with Pseudomonas aeruginosa. As to the kind of experiment: Antibacterial activity against Pseudomonas aeruginosa isolated from wound infection of patient by Etest.
Experiment [2] has as its system Pseudomonas aeruginosa. The experiment in a line: Antibacterial activity against Pseudomonas aeruginosa PAO1 by Etest.
Experiment [3] relates to Pseudomonas aeruginosa. The experiment in a line: Antibacterial activity against Pseudomonas aeruginosa isolated from lung biopsy specimen of patient by Etest.
The subject of experiment [4] is Pseudomonas aeruginosa. The experiment in a line: Antibacterial activity against Pseudomonas aeruginosa PAO1 harboring Pseudomonas aeruginosa plasmid DNA lung biopsy specimen of patient by Etest.
Experiment [5] deals with Pseudomonas aeruginosa. The experiment in a line: Antibacterial activity against Pseudomonas aeruginosa PAO1 harboring Pseudomonas aeruginosa plasmid DNA isolated from wound infection of patient by Etest.
The subject of experiment [6] is Pseudomonas aeruginosa. As to the kind of experiment: Antibacterial activity against Pseudomonas aeruginosa isolated from lung biopsy specimen of patient by CLSI broth microdilution method. The essentials: (§1)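 CLSI standard broth microdilution MICs were determined for carbenicillin, ceftazidime, and ceftazidime plus clavulanate held at a fixed 4 μg/ml.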
(In general: In broth dilution the organism is exposed to a series of concentrations in liquid medium.)

For experiment [7], the system named is Pseudomonas aeruginosa. The experiment in a line: Antibacterial activity against Pseudomonas aeruginosa isolated from wound infection of patient by CLSI broth microdilution method. The essentials:
as §1

The subject of experiment [8] is Pseudomonas aeruginosa. The experiment in a line: Antibacterial activity against Pseudomonas aeruginosa PAO1 by CLSI broth microdilution method. The essentials: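 MIC by standard CLSI broth microdilution, tested with carbenicillin, ceftazidime, and ceftazidime plus clavulanate at 4 μg/ml. P. aeruginosa PAO1 was the recipient strain, with transformants produced by electroporation and selected on LB agar with 20 μg/ml ceftazidime.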

The test system of experiment [9] is Pseudomonas aeruginosa. As to the kind of experiment: Antibacterial activity against Pseudomonas aeruginosa PAO1 harboring Pseudomonas aeruginosa plasmid DNA isolated from wound infection of patient by CLSI broth microdilution method. The essentials: (§2)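 Plasmid DNA from the clinical isolate was electroporated into PAO1, and transformants were selected on LB agar with 20 μg/ml ceftazidime. Transformants were confirmed by double-disk synergy test and PCR. CLSI broth microdilution MICs were determined for carbenicillin, ceftazidime, and ceftazidime plus fixed 4 μg/ml clavulanate.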

For experiment [10], the system named is Pseudomonas aeruginosa. As to the kind of experiment: Antibacterial activity against Pseudomonas aeruginosa PAO1 harboring cloned pUCPOXA-161 by CLSI broth microdilution method. The essentials:
as §1

Experiment [11] has as its system Pseudomonas aeruginosa. The experiment in a line: Antibacterial activity against Pseudomonas aeruginosa PAO1 harboring Pseudomonas aeruginosa plasmid DNA lung biopsy specimen of patient by CLSI broth microdilution method. The essentials:
as §2

Experiment [12] concerns Pseudomonas aeruginosa. As to the kind of experiment: Antibacterial activity against Pseudomonas aeruginosa PAO1 harboring cloned pUCPOXA-2 by CLSI broth microdilution method. The essentials:
as §1

Experiment [13] deals with Pseudomonas aeruginosa. As to the kind of experiment: Antibacterial activity against Pseudomonas aeruginosa PAO1 harboring cloned pUCPOXA-161 by Etest.
Experiment [14] relates to Pseudomonas aeruginosa. As to the kind of experiment: Antibacterial activity against Pseudomonas aeruginosa PAO1 harboring cloned pUCPOXA-2 by Etest.

≈ marks a conversion by molar mass, not a printed value.

As a reminder, the MIC is the smallest concentration in the dilution series that meets the test's criterion for growth inhibition. Lower therefore signals inhibition by little substance.

Regarding `CO/N=C(\C(=O)N[C@@H]1C(=O)N2C(C(=O)[O-])=C(C[N+]3(C)CCCC3)CS[C@H]12)c1csc(N)n1`, the minimum inhibitory concentration (MIC) worked out at 16 µg/mL (≈ 33.3 µM) against Pseudomonas aeruginosa [1]; 1 µg/mL (≈ 2.08 µM) against Pseudomonas aeruginosa [2]; 12 µg/mL (≈ 25 µM) with Pseudomonas aeruginosa [3]; 8 µg/mL (≈ 16.6 µM) in the experiment with Pseudomonas aeruginosa [4]; 8 µg/mL (≈ 16.6 µM) against Pseudomonas aeruginosa [5].
Take `NCC[C@H](O)C(=O)N[C@@H]1C[C@H](N)[C@@H](O[C@H]2O[C@H](CN)[C@@H](O)[C@H](O)[C@H]2O)[C@H](O)[C@H]1O[C@H]1O[C@H](CO)[C@@H](O)[C@H](N)[C@H]1O` [AMIKACIN]: the minimum inhibitory concentration (MIC) with Pseudomonas aeruginosa [1] came to 32 µg/mL (≈ 54.6 µM); against Pseudomonas aeruginosa [2], 3 µg/mL (≈ 5.12 µM); against Pseudomonas aeruginosa [3] it was 64 µg/mL (≈ 109 µM); with Pseudomonas aeruginosa [4], 12 µg/mL (≈ 20.5 µM); in the experiment on Pseudomonas aeruginosa [5] it was 12 µg/mL (≈ 20.5 µM).
`CC1(C)S[C@@H]2[C@H](NC(=O)C(C(=O)O)c3ccccc3)C(=O)N2[C@H]1C(=O)O` (stereo not given in full) [CARBENICILLIN]: the MIC is 128 µg/mL (≈ 338 µM) against Pseudomonas aeruginosa [6]; 128 µg/mL (≈ 338 µM) in the experiment on Pseudomonas aeruginosa [7]; 32 µg/mL (≈ 84.6 µM) with Pseudomonas aeruginosa [8]; 128 µg/mL (≈ 338 µM) against Pseudomonas aeruginosa [9]; 128 µg/mL (≈ 338 µM) in the experiment on Pseudomonas aeruginosa [10]; 128 µg/mL (≈ 338 µM) with Pseudomonas aeruginosa [11]. In the experiment on Pseudomonas aeruginosa [12], this compound yielded a minimum inhibitory concentration (MIC) of over 256 µg/mL.
As to `CC(C)(O/N=C(\C(=O)N[C@@H]1C(=O)N2C(C(=O)[O-])=C(C[n+]3ccccc3)CS[C@H]12)c1csc(N)n1)C(=O)O` [CEFTAZIDIME], the minimum inhibitory concentration (MIC) in the experiment on Pseudomonas aeruginosa [6] is over 256 µg/mL; in the experiment with Pseudomonas aeruginosa [7], over 256 µg/mL; with Pseudomonas aeruginosa [8], 2 µg/mL (≈ 3.66 µM); in the experiment with Pseudomonas aeruginosa [9], 128 µg/mL (≈ 234 µM); with Pseudomonas aeruginosa [10], 64 µg/mL (≈ 117 µM); with Pseudomonas aeruginosa [11], 128 µg/mL (≈ 234 µM). This compound also returned a minimal inhibitory concentration (MIC) in the experiment on Pseudomonas aeruginosa [12] of 8 µg/mL (≈ 14.6 µM).
Turning to `C[C@@H](O)[C@H]1C(=O)N2C(C(=O)O)=C(SCCNC=N)C[C@H]12` [IMIPENEM ANHYDROUS], the MIC with Pseudomonas aeruginosa [1] was 16 µg/mL (≈ 53.4 µM); in the experiment with Pseudomonas aeruginosa [13], 1.5 µg/mL (≈ 5.01 µM); against Pseudomonas aeruginosa [2], 1.5 µg/mL (≈ 5.01 µM); against Pseudomonas aeruginosa [3] it was 32 µg/mL (≈ 107 µM); in the experiment with Pseudomonas aeruginosa [14], 1.5 µg/mL (≈ 5.01 µM); against Pseudomonas aeruginosa [4], 1 µg/mL (≈ 3.34 µM). In the experiment with Pseudomonas aeruginosa [5], this compound yielded an MIC of 1 µg/mL (≈ 3.34 µM).
For `C[C@@H](O)[C@H]1C(=O)N2C(C(=O)O)=C(S[C@@H]3CN[C@H](C(=O)N(C)C)C3)[C@H](C)[C@H]12` [MEROPENEM], the MIC amounted to 6 µg/mL (≈ 15.6 µM) against Pseudomonas aeruginosa [1]; 0.5 µg/mL (≈ 1.3 µM) in the experiment on Pseudomonas aeruginosa [13]; 0.38 µg/mL (≈ 0.991 µM) in the experiment with Pseudomonas aeruginosa [2]; 8 µg/mL (≈ 20.9 µM) with Pseudomonas aeruginosa [3]; 0.38 µg/mL (≈ 0.991 µM) against Pseudomonas aeruginosa [14]; 0.75 µg/mL (≈ 1.96 µM) in the experiment on Pseudomonas aeruginosa [4]. Also, the minimum inhibitory concentration (MIC) in the experiment on Pseudomonas aeruginosa [5] is 0.75 µg/mL (≈ 1.96 µM).
Regarding `CCN1CCN(C(=O)N[C@@H](C(=O)N[C@@H]2C(=O)N3[C@@H]2SC(C)(C)[C@@H]3C(=O)O)c2ccccc2)C(=O)C1=O` [PIPERACILLIN], the MIC with Pseudomonas aeruginosa [1] is 24 µg/mL (≈ 46.4 µM); in the experiment with Pseudomonas aeruginosa [13], 24 µg/mL (≈ 46.4 µM); against Pseudomonas aeruginosa [2], 2 µg/mL (≈ 3.86 µM); with Pseudomonas aeruginosa [3], 24 µg/mL (≈ 46.4 µM); against Pseudomonas aeruginosa [14], 48 µg/mL (≈ 92.7 µM); with Pseudomonas aeruginosa [4] it was 32 µg/mL (≈ 61.8 µM). In the experiment with Pseudomonas aeruginosa [5], this compound showed an MIC of 16 µg/mL (≈ 30.9 µM).
Consider `NC[C@H]1O[C@H](O[C@H]2[C@H](O)[C@@H](O[C@H]3O[C@H](CO)[C@@H](O)[C@H](N)[C@H]3O)[C@H](N)C[C@@H]2N)[C@H](N)C[C@@H]1O` [TOBRAMYCIN], for which the MIC against Pseudomonas aeruginosa [1] was 48 µg/mL (≈ 103 µM); in the experiment with Pseudomonas aeruginosa [2], 1 µg/mL (≈ 2.14 µM); against Pseudomonas aeruginosa [3] it was 64 µg/mL (≈ 137 µM); in the experiment on Pseudomonas aeruginosa [4], 12 µg/mL (≈ 25.7 µM); in the experiment with Pseudomonas aeruginosa [5], 12 µg/mL (≈ 25.7 µM).
For the compound COLISTIN, the MIC against Pseudomonas aeruginosa [1], in the experiment with Pseudomonas aeruginosa [2], in the experiment on Pseudomonas aeruginosa [3], against Pseudomonas aeruginosa [4] and in the experiment with Pseudomonas aeruginosa [5] was 2 µg/mL each time.
Take GENTAMICIN: the minimum inhibitory concentration (MIC) with Pseudomonas aeruginosa [1] worked out at 32 µg/mL; in the experiment with Pseudomonas aeruginosa [2], 2 µg/mL; in the experiment with Pseudomonas aeruginosa [3] it was 64 µg/mL; with Pseudomonas aeruginosa [4] it was 8 µg/mL; against Pseudomonas aeruginosa [5] it was 12 µg/mL.
